Measurements taken from ChEMBL document CHEMBL4477278, “Synthesis and evaluation of 8-hydroxyquinolin derivatives substituted with (benzo[d][1,2]selenazol-3(2H)-one) as effective inhibitor of metal-induced Aβ aggregation and antioxidant” (Bioorg Med Chem, 2016).

What was measured:
[1] = Permeability of the compound at 100 ug/ml measured after 10 hrs by PAMPA-BBB assay; format: ADME; conditions: read-out: Peff
Method in brief: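 PAMPA-BBB: filter coated with porcine brain lipid in dodecane (20 mg/mL). Compound is dissolved in DMSO (5 mg/mL) and diluted 50-fold in PBS/EtOH 7:3 to 100 µg/mL in donor wells, with PBS/EtOH acceptor. Plates stand 10 h at 25 °C, then acceptor concentration is read by UV at five wavelengths, four wells, at least three runs. Pe is calculated by formula; assay validated with 13 reference drugs.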

[2] = Antioxidant activity assessed as AAPH radical scavenging activity preincubated for 10 mins followed by AAPH challenge measured as trolox equivalents measured at every min for 120 mins by ORAC-FL assay; format: functional
Method in brief: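 ORAC-FL: compound diluted in 75 mM phosphate buffer pH 7.4, premixed with fluorescein (70 nM final) for 10 min at 37 °C, then AAPH added. Fluorescence (ex 485, em 520 nm) read each minute for 120 min. Net AUC versus blank is converted to Trolox equivalents using a Trolox standard curve (10–100 µM). Triplicates, at least three independent runs.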

[3] = Antioxidant activity assessed as glutathione peroxidase-like activity in phosphate buffer measured as initial rate for the reduction of […] by GSH at 80 uM in presence of NADPH by coupled reductase assay; format: functional
Method in brief: (§1)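 Coupled reductase assay in 100 mM potassium phosphate pH 7.5 at 25 °C: 2 mM GSH, 1 mM EDTA, 1.3 U/mL glutathione reductase, 0.4 mM NADPH, 80 µM selenium compound. Reaction started with 1.6 mM peroxide. Initial rate is taken from NADPH oxidation at 340 nm over the first 5–10% of reaction (ε 6.22 mM⁻¹cm⁻¹). Triplicate, mean ± SD.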

[4] = Antioxidant activity assessed as Cum-OOH scavenging at 10 uM measured after 300 mins in presence of GSH and NADPH; format: functional
Method in brief: (§2)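 Kinetic peroxide removal in 100 mM phosphate buffer pH 7.5 at 25 °C with 1 mM EDTA, 0.25 mM GSH, 0.50 mM NADPH, 1.3 U/mL glutathione reductase, 0.20 mM peroxide and 10 µM catalyst. NADPH consumption followed over time. Means of three independent experiments.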

[5] = Antioxidant activity assessed as t-BuOOH scavenging at 10 uM measured after 300 mins in presence of GSH and NADPH; format: functional; method in brief: as §2
[6] = Antioxidant activity assessed as H2O2 scavenging at 10 uM measured after 200 to 220 mins in presence of GSH and NADPH; format: functional; method in brief: as §2
[7] = Antioxidant activity assessed as glutathione peroxidase-like activity in phosphate buffer measured as initial rate for the reduction of tert-butyl hydroperoxide by GSH at 80 uM in presence of NADPH by coupled reductase assay; format: functional; method in brief: as §1
[8] = Inhibition of Cu2+ induced aggregation of recombinant human amyloid beta (1 to 42) at 50 uM after 24 hrs by thioflavin-T based fluorescence assay
Method in brief: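 Aβ1–42 (stock in 1% ammonium hydroxide), 25 µM final, with or without CuSO4 (25 µM) and compound (50 µM) in HEPES pH 6.6 with NaCl, incubated 24 h at 37 °C. Samples then diluted tenfold into 50 mM glycine-NaOH pH 8.0 containing 5 µM thioflavin T for fluorescence read-out.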

[9] = Antioxidant activity assessed as glutathione peroxidase-like activity in phosphate buffer measured as initial rate for the reduction of cumene hydroperoxide by GSH at 80 uM in presence of NADPH by coupled reductase assay; format: functional; method in brief: as §1
[10] = Metal chelating activity of the compound assessed as Cu2+ complex formation by measuring maximum absorption wave length at 50 uM measured after 30 mins by UV-Vis spectrometry (reference value: 301 nm); format: functional
Method in brief: (§3)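 Compound (50 µM final) with or without metal salt (CuSO4, FeSO4, FeCl3 or ZnCl2, 50 µM final) in 20 mM HEPES, 150 mM NaCl, pH 7.4. After 30 min, UV-vis absorption spectra are recorded at room temperature.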

[11] = Metal chelating activity of the compound assessed as Fe2+ complex formation by measuring maximum absorption wave length at 50 uM measured after 30 mins by UV-Vis spectrometry (reference value: 301 nm); format: functional; method in brief: as §3
[12] = Metal chelating activity of the compound assessed as Zn2+ complex formation by measuring maximum absorption wave length at 50 uM measured after 30 mins by UV-Vis spectrometry (reference value: 301 nm); format: functional; method in brief: as §3
[13] = Metal chelating activity of the compound assessed as Fe3+ complex formation by measuring maximum absorption wave length at 50 uM measured after 30 mins by UV-Vis spectrometry (reference value: 301 nm); format: functional; method in brief: as §3

Structure (SMILES) | Papp at 10 h, 100 ug/ml [1] [×10⁻⁶ cm/s] | Activity (umolequiv/umol) [2] | Activity [3] [µM/min] | Activity [4] [%] | Activity [5] [%] | Activity [6] [%] | Activity [7] [µM/min] | inhibition [8] [%] | Activity [9] [µM/min] | Activity [10] [nm] | Activity [11] [nm] | Activity [12] [nm] | Activity [13] [nm]
O=c1c2c(C(F)(F)F)cccc2[se]n1-c1ccc2cccc(O)c2n1 | 10.1 | 0.2 | 161 | 77 | 67 | 68 | 62 | 79 | 31.7 |  |  |  | 
O=c1c2ccccc2[se]n1-c1ccccc1 |  |  | 113 |  |  |  | 47.6 |  | 22.6 |  |  |  | 
O=c1c2c(Cl)cccc2[se]n1-c1ccc2cccc(O)c2n1 | 7.8 | 0.9 | 155 | 68 | 38 | 65 | 52.1 |  | 35.1 |  |  |  | 
O=c1c2c(F)cccc2[se]n1-c1ccc2cccc(O)c2n1 | 7.4 | 2.3 | 102 | 74 | 46 | 71 | 47.9 | 82 | 31.4 |  |  |  | 
Oc1c(I)cc(Cl)c2cccnc12 |  | 0.5 |  |  |  |  |  | 87 |  |  |  |  | 
O=c1c2cccc(F)c2[se]n1-c1ccc2cccc(O)c2n1 | 11.1 | 3.6 | 152 | 66 | 31 | 62 | 55.5 |  | 24.1 |  |  |  | 
O=c1c2cccc(C(F)(F)F)c2[se]n1-c1ccc2cccc(O)c2n1 | 13.3 | 0.3 | 132 |  |  |  | 31.7 |  | 30 |  |  |  | 
O=c1c2cc(O)ccc2[se]n1-c1ccc2cccc(O)c2n1 | 5.9 | 2.6 | 106 | 47 | 30 | 60 | 63.4 | 60 | 24.3 | 316 | 297 | 304 | 300
O=c1c2cc(Cl)ccc2[se]n1-c1ccc2cccc(O)c2n1 |  |  | 45 |  |  |  | 6.9 |  | 23.9 |  |  |  | 
O=c1c2cc(C(F)(F)F)ccc2[se]n1-c1ccc2cccc(O)c2n1 |  |  | 69.9 |  |  |  | 8 |  | 5.6 |  |  |  | 
O=c1c2ccc(Cl)cc2[se]n1-c1ccc2cccc(O)c2n1 |  |  | 45 |  |  |  | 7.1 |  | 23.3 |  |  |  | 
O=c1c2cc(F)ccc2[se]n1-c1ccc2cccc(O)c2n1 |  |  | 64.3 |  |  |  | 20.4 |  | 15.9 |  |  |  | 
O=c1c2ccc(F)cc2[se]n1-c1ccc2cccc(O)c2n1 |  |  | 77.3 |  |  |  | 6.4 |  | 11.1 |  |  |  | 
O=c1c2ccccc2[se]n1-c1ccc2cccc(O)c2n1 |  |  | 49.9 |  |  |  | 14 |  | 17.1 |  |  |  | 
O=c1c2ccc(C(F)(F)F)cc2[se]n1-c1ccc2cccc(O)c2n1 |  |  | 64.2 |  |  |  | 10.6 |  | 16.1 |  |  |  | 
